Laboratory results reported in ChEMBL document CHEMBL1134105, “Enantioselective synthesis and complement inhibitory assay of A/B-ring partial analogues of oleanolic acid” (Bioorg Med Chem Lett, 2001).
Active and inactive are the calls of the source. The rule behind the calls is not given here.

Experiments:
[1] = organism: Homo sapiens; assay: In vitro concentration required to inhibit classical pathway complement induced hemolysis in human; NA= not active; assay type: functional
How it was run: (§1)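 Classical pathway complement inhibition was tested in vitro; IC50 values are means of three experiments with standard deviation.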

[2] = test system: SK-MEL; assay: Cytotoxicity against human malignant melanoma cell line SK-MEL; assay type: functional, cell-based
How it was run: (§2)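 SK-MEL human malignant melanoma cells, 25,000 per well, were exposed to compound solutions for 72 h. Viable cells were counted by neutral red uptake: cells were washed with saline, incubated 1.5 h in 0.17% neutral red in serum-free RPMI, then washed again to remove extracellular dye.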

[3] = organism: Homo sapiens; assay: In vitro concentration required to inhibit classical pathway complement induced hemolysis in human; assay type: functional; how it was run: as §1
[4] = In vitro therapeutic index (IC50 cytotoxicity/ IC50 complement inhibition) was determined; assay type: functional
[5] = test system: SK-MEL; assay: Cytotoxicity against human malignant melanoma cell line SK-MEL; NA= not active; assay type: functional, cell-based; how it was run: as §2
[6] = In vitro therapeutic index (IC50 cytotoxicity/ IC50 complement inhibition) was determined; ND=not active; assay type: functional

Structure (SMILES) | IC50 [1] | IC50 [2] [µM] | IC50 [3] [µM] | TI [4] | IC50 [5] | TI [6]
COc1ccc(CO[C@H]2CC[C@]3(C)C[C@H](Cc4ccccc4C(=O)O)CCC3C2(C)C)cc1 (stereo partly specified) | Not Active | 166 | – | – | – | –
COc1ccc(CO[C@H]2CC[C@]3(C)CC(Cc4cccc(C(=O)O)c4)CCC3C2(C)C)cc1 (single isomer, unassigned) | – | 180 | 488 | 0.4 | – | –
COC(=O)c1ccc(/C=C/[C@H]2CCCC3C(C)(C)[C@@H](O)CC[C@@]32C)cc1 (stereo partly specified) | Not Active | – | – | – | Not Active | –
CC1(C)C2CCC[C@H](/C=C/c3ccccc3C#N)[C@@]2(C)CC[C@@H]1O (stereo partly specified) | Not Active | 155 | – | – | – | –
CC1(C)C2CCC(Cc3ccc(C(=O)O)cc3)C[C@@]2(C)CC[C@@H]1O (single isomer, unassigned) | – | 378 | 610 | 0.6 | – | –
CC1(C)C2CC[C@@H](Cc3ccccc3C(=O)O)C[C@@]2(C)CC[C@@H]1O (stereo partly specified) | – | 484 | 616 | 0.8 | – | –
CC1(C)C2CCC[C@H](/C=C/c3cccc(C(=O)O)c3)[C@@]2(C)CC[C@@H]1O (stereo partly specified) | – | 269 | 550 | 0.5 | – | –
CC1(C)C2CCC[C@H](/C=C/c3ccccc3C(=O)O)[C@@]2(C)CC[C@@H]1O (stereo partly specified) | – | 380 | 633 | 0.6 | – | –
CC1(C)C2CCC[C@H](/C=C/c3ccc(C(=O)O)cc3)[C@@]2(C)CC[C@@H]1O (stereo partly specified) | – | 380 | 623 | 0.6 | – | –
CC1(C)CC[C@]2(C(=O)O)CC[C@]3(C)C(=CC[C@@H]4[C@@]5(C)CC[C@H](O)C(C)(C)[C@@H]5CC[C@]43C)[C@@H]2C1 [OLEANOLIC_ACID] | – | – | – | 1.55 | – | –
CC1(C)C2CCC(Cc3cccc(C(=O)O)c3)C[C@@]2(C)CC[C@@H]1O (single isomer, unassigned) | – | 333 | 601 | 0.6 | – | –
COc1ccc(CO[C@H]2CC[C@]3(C)CC(Cc4ccc(C(=O)O)cc4)CCC3C2(C)C)cc1 (single isomer, unassigned) | Not Active | 200 | – | – | – | inactive
